Data published in ChEMBL document CHEMBL1128382, “N4-unsubstituted N1-arylpiperazines as high-affinity 5-HT1A receptor ligands” (J Med Chem, 1995).

Target: T1, 5-hydroxytryptamine receptor 1A (Rattus norvegicus, UniProt P19327)
T1 sequence (P19327 whole entry): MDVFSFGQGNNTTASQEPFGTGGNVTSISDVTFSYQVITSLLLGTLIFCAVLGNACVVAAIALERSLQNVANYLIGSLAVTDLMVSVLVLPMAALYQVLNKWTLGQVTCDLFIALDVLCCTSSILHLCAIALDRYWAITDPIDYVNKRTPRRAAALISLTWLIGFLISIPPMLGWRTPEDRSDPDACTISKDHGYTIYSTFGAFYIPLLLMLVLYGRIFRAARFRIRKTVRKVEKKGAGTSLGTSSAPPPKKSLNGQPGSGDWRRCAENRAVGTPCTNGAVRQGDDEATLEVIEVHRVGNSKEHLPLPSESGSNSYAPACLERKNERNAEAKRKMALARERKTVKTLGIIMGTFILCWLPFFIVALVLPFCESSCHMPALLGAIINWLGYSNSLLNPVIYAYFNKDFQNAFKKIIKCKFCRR
Experiment: Displacement of [3H]2-(di-N-propylamino)-8-hydroxytetralin from central 5-hydroxytryptamine 1A receptor recognition sites in rat frontal cortex homogenates.
Type: tissue-based
How it was run: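 Competition binding against tritiated 8-OH-DPAT in rat frontal cortex homogenate. Ki values come from n separate determinations, each testing four to six ligand concentrations in triplicate.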

Structure (SMILES) | Ki
C1=COc2c(cccc2N2CCNCC2)O1 | 12 nM
N#Cc1ccc2ccoc2c1N1CCNCC1 | 220 nM
Brc1cc(N2CCNCC2)c2occc2c1 | 35 nM
Fc1ccc(N2CCNCC2)c2occc12 | 18 nM
Brc1coc2c(N3CCNCC3)cccc12 | 130 nM
COc1cccc(N2CCNCC2)c1 | 320 nM
Fc1cc(N2CCNCC2)c2occc2c1 | 105 nM
Cc1ccc(N2CCNCC2)c2occc12 | 220 nM
Clc1ccc2c(c1N1CCNCC1)OCCO2 | 200 nM
COc1ccc(N2CCNCC2)c2occc12 | 430 nM
O=[N+]([O-])c1ccc2ccoc2c1N1CCNCC1 | 140 nM
COc1cc(N2CCNCC2)c2occc2c1 | 28 nM
c1cc2c(c(N3CCNCC3)c1)CCCC2 | 84 nM
Brc1ccc(N2CCNCC2)c2occc12 | 300 nM
Fc1ccc2ccoc2c1N1CCNCC1 | 5.8 nM
c1cc(N2CCNCC2)c2[nH]ccc2c1 | 200 nM
Cc1coc2c(N3CCNCC3)cccc12 | 73 nM
COc1ccc(N2CCNCC2)cc1 | 20000 nM
c1ccc(N2CCNCC2)cc1 [PHENYLPIPERAZINE] | 500 nM
COc1ccc2c(c1N1CCNCC1)OCCO2 | > 10000 nM
COc1cccc(N2CCNCC2)c1OC | 1000 nM
c1ccc2c(N3CCNCC3)cccc2c1 | 18 nM
Cc1cc2cccc(N3CCNCC3)c2o1 | 13 nM
c1cc(N2CCNCC2)c2sccc2c1 | 9.9 nM
Cc1cc(N2CCNCC2)c2occc2c1 | 120 nM
CC1=COc2c(cccc2N2CCNCC2)O1 | 5.2 nM
